From publication PMC7439439 (Science Advances, 2020)
Read-outs that look alike come from different tables or passages of the source.

Legend:
[1] = system: luciferase-tagged SF8628 flank tumors; assay: Flank model of DIPG, intraperitoneal treatment; assay type: in vivo, athymic-nude mice
Outline: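 Athymic-nude mice received subcutaneous right-flank implants of 40-mm3 chunks of luciferase-tagged SF8628 tumours grown in other nude mice. Tumour presence was confirmed by luciferase scan at 1 week. Dosing began at a mean caliper volume of 140 mm3: reference HDAC inhibitor 10 mg/kg, test compound 12 mg/kg (molecular-weight adjusted), or vehicle (10% DMSO, 36% PEG, 54% PBS). Dosing stopped at 1500 mm3 or euthanasia end points. Tumours were harvested on the last treatment day for acetylated-H3 immunoblot with GAPDH as loading control.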

[2] = system: SF8628 orthotopic DIPG tumors; assay: Orthotopic SF8628 xenograft, histology after treatment; assay type: in vivo, SCID mice
Outline: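 NOD/SCID mice received 1 million luciferase-transduced SF8628 cells stereotactically into the pons (1.0 mm right, 0.5 mm posterior, 5.0 mm deep from lambda). Treatment started 21–24 days later over 2 weeks, using four CED infusions about 72 h apart, each over 6 min at 1.67 μl/min. Brains were then harvested. Nuclei on H&E and Ki67+ nuclei were counted on ≥5 40× fields. Apoptosis index was Cc3+ cells divided by tumour area × cellularity. H3Ac+ nuclei were counted per 10× field after colour deconvolution, Gaussian blur and thresholding.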

[3] = system: RCAS-based DIPG tumors; assay: Survival study in tumor-bearing RCAS mice; assay type: in vivo
Outline: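 DIPG was induced in 3–5-day-old Ntva/p53fl/fl pups by pontine injection of DF1 cells carrying RCAS-PDGFB, H3K27M-GFP, CRE and luciferase. From day 21–24, over 2 weeks, mice received one of: intraperitoneal 10 mg/kg in 10% DMSO/36% PEG/54% PBS; intraperitoneal vehicle; or one or four CEDs of 10 μl, 100 μM in 1% DMSO/PBS (or vehicle), 72 h apart, each over 6 min. End point was ≥10% weight loss on two consecutive measurements, or other end points. Survival was analysed by log-rank.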

[4] = Safety in mice; assay type: in vivo
[5] = 11 patients, oral formulation; cited from earlier work
[6] = primate studies, oral delivery; cited from earlier work
[7] = four CED doses at 72-hour intervals

In the case of Cc1[nH]c2ccccc2c1CCNCc1ccc(/C=C/C(=O)NO)cc1 [panobinostat], the “H3Ac in tumors by Western blotting” value ([1]; animals sacrificed on the last day of treatment) is reported as “recovery of H3Ac”, the “tumor growth compared to vehicle” value ([1]; caliper tumor volume, daily intraperitoneal for 2 weeks) is reported as “slowed down tumor growth” and the “H3Ac in tumor cells versus intraperitoneal vehicle” value [2, 7] is reported as “increase in H3Ac in tumor cells”. The “Ki67+ cycling cells versus vehicle” value [2, 7] was “decrease in overall Ki67^+ cycling cells”, the “apoptotic cell death, cleaved caspase-3 positive cells” value [2, 7] was “increase in apoptotic cell death” and the “tumor cellularity versus vehicle” value ([2]; four CED doses at 72-hour intervals, H&E) was “decrease in tumor cellularity”. The “histological effects (cellularity, Ki67, Cc3, H3Ac)” value ([2]; systemic treatment) was “failed to achieve any of these results”, the median survival ([3]; 4× CED, 10 μl 100 μM, 72 hours apart) was 63 days and the median survival ([3]; intraperitoneally, 10 mg/kg, over 2 weeks) was 35 days. The median survival ([3]; single CED session, 10 μl 100 μM) was 37.5 days, the “toxicity after systemic injections” value [4] was “significant toxicities including weight loss” and the “detection in CSF” value [5] was “not detected”. The “detection in CSF” value [6] was “failed at detecting significant amounts”.
